Scp1 inh = Scp-1 phosphatase inhibitors, primary screen, biochemical, colorimetric, uHTS | Recombinant Scp1, phosphopeptide, malachite green phosphate absorbance | inhibition, % at 20 µM | 340,000 tested, 0.88% active;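 active means inhibition above about 50% at 20 µM, limit read from the data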
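Test system: SCP-1 phosphatase catalytic domain, residues 76-261; measured by: colorimetric phosphate reagent with accelerator and stabiliser, absorbance at 630 nm; timing: enzyme reaction 45 min at room temperature, colour 5 min, stabilisation 30 min; also added: Phosphorylated 17-residue peptide substrate; compound dosing: one concentration, 20 µM, with 1.0% DMSO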
CASP6 VEID inh = human caspase-6 inhibitors, primary screen, biochemical, VEID-R110 fluorescence, single point, set 2 | P55212 | purified caspase-6, Z-VEID-R110 cleavage fluorescence | inhibition, % at 12.5 µM | 350,000 tested, 0.53% active;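 active means mean inhibition across replicates at least about 35%, with every replicate also reaching that limit, limit read from the data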
SUMO1-SIM PPI = modulators of SUMO1 protein-protein interactions, primary screen, biochemical, uHTS. Small ubiquitin-related modifier 1 (Homo sapiens), P63165. SUMO1 binding to a labelled peptide, TR-FRET, 1 h. inhibition, % at 20 µM. 360,000 tested, 0.33% active. AID 602429, 2012; in the data active means inhibition above about 37%
DNMT1 block = human DNMT1 methyltransferase inhibitors, primary screen, biochemical, molecular beacon, fluorescence, HinP1I cleavage, uHTS. inhibition (reported as % activation of signal), % at 10 µM. 360,000 tested, 0.83% active. AID 588458, 2011; in the data active means inhibition above about 50%
Target sequence (P26358 504-1616 limits assumed): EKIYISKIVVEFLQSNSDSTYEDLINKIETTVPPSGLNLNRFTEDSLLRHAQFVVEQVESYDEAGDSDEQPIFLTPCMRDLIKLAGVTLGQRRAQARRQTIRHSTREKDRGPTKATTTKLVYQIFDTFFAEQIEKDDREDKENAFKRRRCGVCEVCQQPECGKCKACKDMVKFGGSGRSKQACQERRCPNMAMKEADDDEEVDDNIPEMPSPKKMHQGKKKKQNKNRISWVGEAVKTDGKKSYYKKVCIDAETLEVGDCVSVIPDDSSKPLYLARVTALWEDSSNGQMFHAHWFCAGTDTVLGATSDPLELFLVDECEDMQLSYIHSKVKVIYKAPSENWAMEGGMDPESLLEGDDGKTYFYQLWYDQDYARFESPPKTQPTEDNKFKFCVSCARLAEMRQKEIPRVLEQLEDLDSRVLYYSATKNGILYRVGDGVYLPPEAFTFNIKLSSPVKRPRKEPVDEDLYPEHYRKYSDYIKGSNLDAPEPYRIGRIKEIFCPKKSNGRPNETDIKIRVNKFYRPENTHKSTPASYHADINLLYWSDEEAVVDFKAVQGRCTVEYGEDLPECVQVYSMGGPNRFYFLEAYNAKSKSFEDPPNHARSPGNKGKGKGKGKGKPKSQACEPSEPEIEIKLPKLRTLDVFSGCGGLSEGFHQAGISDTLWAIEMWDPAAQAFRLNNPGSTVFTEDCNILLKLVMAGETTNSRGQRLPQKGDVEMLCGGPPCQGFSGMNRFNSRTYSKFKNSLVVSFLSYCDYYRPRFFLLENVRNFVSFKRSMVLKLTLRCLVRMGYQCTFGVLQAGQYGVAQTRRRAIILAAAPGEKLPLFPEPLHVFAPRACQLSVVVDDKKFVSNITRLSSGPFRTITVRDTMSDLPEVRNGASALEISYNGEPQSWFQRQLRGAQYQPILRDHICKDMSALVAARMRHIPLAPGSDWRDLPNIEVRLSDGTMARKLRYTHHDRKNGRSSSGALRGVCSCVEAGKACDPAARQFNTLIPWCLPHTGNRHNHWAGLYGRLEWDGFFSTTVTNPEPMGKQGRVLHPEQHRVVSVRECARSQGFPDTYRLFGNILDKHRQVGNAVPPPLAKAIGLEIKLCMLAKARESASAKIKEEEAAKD
STEP block = STEP phosphatase inhibitors, primary screen, biochemical, fluorescence intensity, uHTS; Tyrosine-protein phosphatase non-receptor type 5 (Homo sapiens), P54829; inhibition, % at 20 µM; recombinant STEP, OMFP fluorogenic substrate; 360,000 tested, 0.25% active;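 active means inhibition at 20 µM, scaled per plate between control wells, above about 37%, limit read from the data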
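Assay system: isolated STEP enzyme / Timing: 20 min at room temperature, dark / Doses: 20 µM, 1% DMSO / Technique: fluorescence intensity, excitation 480 nm, emission 540 nm / Reagent: fluorogenic phosphatase substrate OMFP at 25 µM final / Measure: percent inhibition scaled to no-enzyme and uninhibited-enzyme controls, plate-pattern corrected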
LMPTP block = LMPTP phosphatase inhibitors, primary screen, biochemical, fluorescence intensity, uHTS. recombinant LMPTP-A, OMFP fluorogenic substrate. inhibition, % at 20 µM. Low molecular weight phosphotyrosine protein phosphatase (Homo sapiens), P24666. 360,000 tested, 0.22% active;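 active means compounds that cut the enzyme signal by at least half of the control window in the single-dose screen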
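Assay system: LMPTP-A, protein tyrosine phosphatase of low molecular weight / Medium: pH 6.0 Bis-Tris buffer with DTT and Triton X-100 / Schedule: 50 min enzyme reaction at room temperature, protected from light / Measured by: endpoint fluorescence intensity from OMFP dephosphorylation / Read-out basis: % inhibition relative to no-enzyme and uninhibited control wells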
Hits are given with their value; – = inactive; · = no result shown; ! = not active in a repeat. Rows were chosen to be rich in hits. Some 1.7% of all compounds tested hit in one or more screens of this group.

SMILES	Scp1 inh	CASP6 VEID inh	SUMO1-SIM PPI	DNMT1 block	STEP block	LMPTP block
NC(=O)c1c(NC(=O)Cn2nc(C(=O)O)c3ccccc3c2=O)sc2c1CCC2	–	–	66	–	–	–
CC(C)C(NC(=O)c1ccc2c(c1)OCO2)C(=O)N/N=C\c1ccco1 (stereo unspecified)	–	–	–	–	–	–
CCC1S/C(=N/N=C/c2ccco2)N(c2ccc(F)cc2)C1=O (stereo unspecified)	–	–	–	–	–	–
O=C(Nc1ccc(F)cc1F)c1noc2c1CCC2	78.6	·	–	88.3	–	–
O=C(NN1C(=O)/C(=C/C=C/c2ccccc2)SC1=S)c1ccncc1	–	–	53	–	–	–
CO[C@H]1CN(C)C(=O)c2ccc(NS(=O)(=O)c3ccc(Cl)cc3)cc2OC[C@@H](C)N(C(=O)NC(C)C)C[C@@H]1C	·	–	·	·	·	·
CC(C)NC(=O)Nc1cccc2c1O[C@@H](CN(C)Cc1ccc(Cl)c(Cl)c1)[C@H](C)CN([C@H](C)CO)C2=O	·	–	·	·	·	·
Cc1cccc(C(=O)OCC(=O)NCc2ccc3c(c2)OCO3)c1C	–	–	–	–	–	–
O=C(C=Cc1ccco1)c1ccco1	–	56	–	–	–	–
C=C(C)C(=O)Nc1ccc2c(c1)OCCOCCOCCO2	97	53	57	90	64	–
C=CCCO[C@@H]1O[C@@H](C)[C@H](O)C[C@H]1O	–	–	–	–	–	–
CCOC(=O)c1c(NC(=O)/C=C/C(=O)O)sc(C)c1-c1ccc(C(C)(C)C)cc1	–	42	–	–	–	–
Cn1cc([N+](=O)[O-])c(C(=O)Nc2ccc(-c3nc4ccccc4o3)cc2)n1	–	–	46	–	–	–
CCOc1ccc(C(=O)NCC(=O)OCC(=O)Nc2cccc(S(=O)(=O)N3CCCC3)c2)cc1	–	–	47.9	–	–	–
O=C(O)c1ccccc1NS(=O)(=O)c1cccc(-n2sc3ccccc3c2=O)c1	94.9	–	–	–	–	–
Cc1ccc(-n2nc3c(c2NC(=O)C(C)(C)C)CSC3)c(C)c1	–	·	–	–	–	–
CC(OC(=O)C1=NN(c2ccccc2)C(=O)CC1)C(=O)NC1CCCCC1C (stereo unspecified)	–	–	–	–	–	–
NC(=O)c1nc(-c2ccccc2)c(-c2ccccc2)[nH]c1=O	–	–	–	–	–	–
CC(=O)Nc1nnc(SCc2ccccc2F)s1	–	·	–	–	–	–
COc1cccc(C(=O)NC(=S)N2c3ccccc3CC2C)c1OC (stereo unspecified)	–	–	43	–	–	–
O=c1oc2ccccc2cc1-c1nc2c(s1)CCc1ccccc1-2	–	·	–	–	–	–
Cc1cccc(C)c1NC(=O)CSc1nnc(-c2ccco2)c(-c2ccco2)n1	77	·	51	116	39	57
CCC1(C)Cc2c(C#N)c(N)n(-c3ccccc3)c(=S)c2CO1 (stereo unspecified)	–	36	–	–	–	–
CCn1c(=NC(=O)c2ccc(N3C(=O)CCC3=O)cc2)sc2c(OC)ccc(OC)c21	58	–	–	–	–	–
CCOC(=O)c1nn(-c2ccc(OC)cc2)c(=O)c2c(N)scc12	–	45	–	–	–	–
SMILES	Scp1 inh	CASP6 VEID inh	SUMO1-SIM PPI	DNMT1 block	STEP block	LMPTP block
CC(C)N(C(=O)Nc1ccc2nsnc2c1)C(C)C	–	100	·	·	·	·
O=C1C(c2ccnc3ccccc23)=C(O)c2ccccc21	–	·	–	52	–	–
O=C(NC1(O)C(=O)c2ccccc2C1=O)c1c(Cl)cccc1Cl	–	39	–	53	–	–
CN1CCN(CC(C)(C)NS(=O)(=O)c2ccc(Cl)cc2)CC1	–	·	–	–	–	–
Cc1cc(C=C2C(=O)c3ccccc3C2=O)c(C)n1C	–	·	51.5	–	–	–
Cc1cccc(-n2cnc(C(=O)NNC(=S)Nc3ccc(Cl)cc3)c2)n1	–	–	–	–	–	–
Oc1ccc(Nc2nc(-c3cccs3)cs2)cc1	–	·	–	–	–	–
CCOc1ccccc1NC(=O)CSc1n[nH]c(N)n1	–	57	–	–	–	–
CC(C)NC(=O)N(C)C[C@H]1OCCCC[C@@H](C)Oc2ccc(NC(=O)Nc3ccc(F)cc3)cc2C(=O)N([C@H](C)CO)C[C@@H]1C	·	–	·	·	·	·
CO[C@H]1CN(C)C(=O)c2ccc(NC(=O)c3ccccc3F)cc2OC[C@H](C)N(CC2CCOCC2)C[C@H]1C	·	–	·	·	·	·
O=C(Nc1c2ccccc2nc2ccccc12)C(Cl)(Cl)Cl	–	·	–	51.2	–	–
Cc1ccc(N=C2NC(=O)CS2)cc1	–	·	–	–	–	–
CO[C@@H]1CN(C)C(=O)c2ccc(NC(=O)C3CC3)cc2OC[C@@H](C)N(Cc2nccs2)C[C@@H]1C	·	–	·	·	·	·
NC(=O)c1c(NC(=O)Cn2nc(C(=O)O)c3ccccc3c2=O)sc2c1CCCC2	–	–	–	–	–	–
Cc1ccsc1-c1nc(C(N)=O)c2[nH]c(=O)n(-c3ccc(Cl)cc3)c2n1	–	–	–	55	–	–
CC(C)CCn1c(=O)c2ccccc2n2c(CCC(=O)NCC3CCCO3)nnc12 (stereo unspecified)	–	38.4	–	–	–	–
COc1ccc(S(=O)(=O)N2CC3C4C=CC(C4)C3C2)cc1 (stereo unspecified)	–	·	–	–	–	–
C#CCOc1nc(Nc2cccc([N+](=O)[O-])c2)nc(OCC#C)n1	–	–	46	–	–	–
O=C(/C=C/c1ccc(Br)cc1)NC(=O)c1ccccc1O	59	–	–	–	–	56
C[C@H]1CN([C@@H](C)CO)C(=O)c2cc(C3=CCCC3)cnc2O[C@@H]1CN(C)Cc1ccccn1	·	–	·	·	·	·
S=c1[nH]nc(-c2cc(-c3ccccc3)n[nH]2)n1/N=C/c1ccc(Cl)cc1	–	–	–	–	–	–
CCOc1ccccc1NC(=O)CCc1nnc2ccc(N3CCC(C)CC3)nn12	–	–	–	98	–	–

Bioassay records from PubChem BioAssay.
